Experimental data published in ChEMBL document CHEMBL3227946, “Antianaphylactic agents. 1. 2-(Acylamino)oxazoles” (1979).
Activity calls are given as the source filed them. No rule for the calls is given here.

Tests used:
Rattus norvegicus = test: Antianaphylactic activity in antiovalbumin IgE serum-treated Wistar rat at 2 x 100 mg/kg, po administered 2.5 hrs prior to ovalbumin challenge measured after 45 mins by passive cutaneous anaphylaxis test; format: functional, organism-based; parameters: dose 100 mg/kg; settings: in the assay text read “2 hrs and again 30 mins prior to” for “2.5 hrs prior to”
Method in brief: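 Female Wistar rats, shaved and lightly anaesthetized, received an intradermal abdominal injection of diluted rat antiovalbumin IgE serum. After 24 h they were challenged iv with ovalbumin mixed with dye. Compound was given at 2 h and again at 30 min before challenge. Rats were killed 45 min after challenge and the blue area on the inner skin surface was measured.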

[1] = Antianaphylactic activity in ovalbumin sensitized albino guinea pig chopped lung assessed as inhibition of antigen-induced slow-reacting substance of anaphylaxis release at 10 ug/mL after 15 mins relative to control; format: functional, Cavia porcellus
Method in brief: (§1)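 Lungs were perfused with Tyrode's, chopped into 0.5-mm cubes and split into 100-mg aliquots. Aliquots were challenged with antigen ± compound and rocked at 37 °C for 15 min. Unchallenged controls gave spontaneous release. Supernatant histamine or SRS-A was bioassayed on guinea pig ileum against standards. Values are % inhibition, mean of four samples.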

[2] = Antianaphylactic activity in ovalbumin sensitized albino guinea pig chopped lung assessed as inhibition of antigen-induced histamine release at 10 ug/mL after 15 mins relative to control; format: functional, Cavia porcellus; method in brief: as §1
[3] = Antianaphylactic activity in human chopped lung treated with atopic serum isolated from patients allergic to cocksfoot pollen assessed as inhibition of antigen-induced histamine release at 10 ug/mL after 15 mins relative to control; format: functional; settings: 0.25 h
Method in brief: (§2)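 Surgical human lung (bronchial carcinoma resections) was washed in Hank's, chopped into 0.5-mm cubes and incubated for 18 h at 18 °C with atopic serum from cocksfoot pollen-allergic patients. Tissue was washed, equilibrated in Tyrode's at 37 °C and challenged with saline pollen extract ± compound for 15 min. Histamine or SRS-A in the supernatant was bioassayed on guinea pig ileum. Values are % inhibition, mean of four samples.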

[4] = Antianaphylactic activity in human chopped lung treated with atopic serum isolated from patients allergic to cocksfoot pollen assessed as inhibition of antigen-induced slow-reacting substance of anaphylaxis release at 10 ug/mL after 15 mins relative to control; format: functional; settings: 0.25 h; method in brief: as §2

| Structure (SMILES) | Activity (Rattus norvegicus) | inhibition (INH) [1] [%] | inhibition (INH) [2] [%] | inhibition at 10 µg/mL [3] [%] | inhibition at 10 µg/mL [4] [%] |
| --- | --- | --- | --- | --- | --- |
| CC(=O)N(C)c1nc(C)co1 | inactive | 9 | 0 |  |  |
| CCCCN(C(=O)C1CCC1)c1nc(C)c(C)o1 | inactive | 10 | 0 |  |  |
| CCN(C(=O)C(C)C)c1nc(C)c(C)o1 | inactive | 21 | 13 |  |  |
| C=CCN(C(=O)C(C)C)c1nc(C)co1 | inactive | 23 | 42 |  |  |
| CCCCN(C(=O)C(C)CC)c1nc(C)co1 (stereo in doubt; 39) [listing 1 of 2 here] | inactive |  |  |  |  |
| CCCCN(C(=O)C(C)CC)c1nc(C)co1 (stereo in doubt; 39) [listing 2 of 2 here] |  | 79 | 30 |  |  |
| CCCCN(C(C)=O)c1nc(C)c(C)o1 | inactive | 32 | 13 |  |  |
| CCCCN(C(=O)C(C)C)c1nc(-c2ccccc2)co1 | inactive | 39 | 23 |  |  |
| CCCCN(C(=O)C(C)CC)c1nc(C)co1 (racemic) [listing 1 of 2 here] |  | 76 | 54 | 5 | 36 |
| CCCC(=O)N(c1nc(C)co1)C(C)CC (stereo unspecified) | inactive | 34 | 6 |  |  |
| CC(=O)N(C)c1nc(C)c(C)o1 | inactive | 17 |  |  |  |
| CCCCN(C(=O)Cc1ccccc1)c1nc(C)co1 | inactive | 31 | 0 |  |  |
| Cc1coc(N(C(=O)C(C)C)C(C)C)n1 | inactive | 10 |  | 0 | 0 |
| CCCCCCC(=O)N(CCCC)c1nc(C)co1 | inactive | 8 |  |  |  |
| CCCCN(C(=O)C(C)C)c1nc(C)c(C)o1 | inactive | 43 | 49 | 49 | 43 |
| CCCCN(C(=O)C(C)C)c1nc(CC)co1 | inactive | 41 | 20 |  |  |
| CCC(C)CN(C(=O)C(C)C)c1nc(C)co1 (stereo unspecified) | inactive | 37 | 29 |  |  |
| CCCCCN(C(=O)CC)c1nc(C)co1 | inactive | 41 | 16 |  |  |
| CCCCCCN(C(=O)C(C)C)c1nc(C)co1 | inactive | 42 | 18 |  |  |
| CCCCN(C(=O)C(C)C)c1nc(C2CCCCC2)co1 | inactive | 0 |  |  |  |
| CCCCC(=O)N(c1nc(C)co1)C(C)C | inactive | 0 | 0 | 0 | 0 |
| CCCCN(C(=O)C(C)CC)c1nc(C)co1 (stereo in doubt; 38) [listing 1 of 2 here] | inactive |  |  |  |  |
| CCCC(=O)N(CC)c1nc(C)co1 | inactive | 13 | 30 |  |  |
| CCCCN(C(=O)C(CC)CC)c1nc(C)co1 | inactive | 55 | 29 |  |  |

| Structure (SMILES) | Activity (Rattus norvegicus) | inhibition (INH) [1] [%] | inhibition (INH) [2] [%] | inhibition at 10 µg/mL [3] [%] | inhibition at 10 µg/mL [4] [%] |
| --- | --- | --- | --- | --- | --- |
| CCCCN(C(C)=O)c1nc(C)co1 | inactive | 39 | 26 |  |  |
| CCCCN(C(=O)C(C)CC)c1nc(C)co1 (stereo in doubt; 38) [listing 2 of 2 here] |  | 63 | 8 |  |  |
| CN1CCC(=C2c3ccccc3CC(=O)c3sccc32)CC1.O=C(O)/C=C/C(=O)O [KETOTIFEN FUMARATE] |  | 38 | 37 |  |  |
| CCCCN(C(=O)C(C)C)c1ncc(CC)o1 | inactive | 35 | 52 |  |  |
| C=CCN(C(=O)CCC)c1nc(C)co1 | inactive | 31 | 51 |  |  |
| CCCCN(C(=O)C1CCCC1)c1nc(C)co1 | inactive | 66 | 47 | 0 | 69 |
| Cc1coc(N(C)C(=O)C(C)C)n1 | inactive | 25 | 61 |  |  |
| CCCCN(C(=O)C1CCCCCC1)c1nc(C)co1 | inactive | 49 | 0 |  |  |
| CCCCN(C(=O)CC1CCCC1)c1nc(C)co1 | inactive | 22 | 0 | 0 | 0 |
| CCCCC(=O)N(CCCC)c1nc(C)co1 | inactive | 49 | 21 |  |  |
| CCCCCCN(C(C)=O)c1nc(C)co1 | inactive | 8 |  | 13 | 15 |
| CCCCN(C(=O)CCC)c1nc(C)c(C)o1 | inactive | 37 | 46 |  |  |
| CCC(=O)N(c1nc(C)co1)C(C)C | inactive | 17 |  | 0 | 0 |
| CCCCN(C(=O)C(C)C)c1ncco1 | inactive | 44 | 8 |  |  |
| CCCCN(C(=O)C(C)CC)c1nc(C)co1 (racemic) [listing 2 of 2 here] | inactive |  |  |  |  |
| CCCCCN(C(=O)C(C)C)c1nc(C)co1 | inactive | 66 | 28 | 14 | 47 |
| CCC(C)N(C(=O)C(C)C)c1nc(C)co1 (stereo unspecified) | inactive | 13 | 3 |  |  |
| CCCCN(C(=O)C1CCCCC1)c1nc(C)co1 | inactive | 32 | 27 | 29 | 26 |
| CCCC(=O)N(CC(C)CC)c1nc(C)co1 (stereo unspecified) | inactive | 33 | 35 |  |  |
| CCCCc1coc(N(CCCC)C(=O)C(C)C)n1 | inactive | 14 |  |  |  |
| CCCCN(C(=O)C(C)C)c1nc(-c2ccc(Cl)cc2)co1 | inactive | 37 | 44 |  |  |
| CCCC(=O)N(c1nc(C)co1)C1CCCCC1 | inactive | 29 | 37 |  |  |
| CCCCN(C(=O)C(C)C)c1ncc(C2CCCCC2)o1 | inactive | 21 |  |  |  |
| CCCCN(C(=O)C(C)C)c1ncc(C)o1 | inactive | 52 | 31 |  |  |
